The results in this text go back to ChEMBL document CHEMBL1149473, “Anti-AIDS agents 69. Moronic acid and other triterpene derivatives as novel potent anti-HIV agents” (J Med Chem, 2006).

Series [1] in a line: Therapeutic index, IC50 for MT-4/EC50 for HIV1 NL4-3. Conditions: human, MT-4 cells.
Series [2] concerns H9. Description: Antiviral activity against HIV1 3B in H9 lymphocytes. The series is classed as functional, cell-based. As to conditions: for EC50: Homo sapiens. Summed up: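 HIV-1 IIIB isolate (125 TCID50) added to H9 cells at 3 × 10⁵ cells/mL in RPMI 1640 with 10% fetal calf serum and L-glutamine, 37 °C, 5% CO2. Media replaced on days 1 and 4 postinfection. Supernatant p24 antigen capture on day 6. EC50 = concentration suppressing replication by 50%. AZT run as positive control each experiment.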

The nature of series [3]: Therapeutic index, IC50 for H9/EC50 for HIV 3B. It counts as cell-based. Conditions: human, H9 cells; read-out: Ratio IC50/EC50. Summed up:
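Therapeutic index is IC50 divided by EC50. IC50 is the XTT toxicity in mock-infected H9 cells. EC50 is the 50% suppression of p24 in HIV-1 IIIB-infected H9 cells at day 6.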

Series [4] concerns MT4. The series is described as follows: Antiviral activity against HIV1 NL4-3 in MT4 cells. It counts as functional, cell-based. Conditions: for EC50: Homo sapiens, NL4-3, MT4. Summed up: (§1)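 MT4 cells were infected with HIV-1 at MOI 0.01 using the strain named in the line. NL4-3 is a T-cell adapted X4 wild-type virus. PI-R is M46I/L63P/V82T/I84V, resistant to multiple protease inhibitors. Supernatants were collected on day 4 postinfection for p24 ELISA. EC50 = concentration inhibiting replication by 50%.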

The test system of series [5] is H9. The series is described as follows: Cytotoxicity against human H9 lymphocytes. It counts as functional, cell-based. Summed up:
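Mock-infected H9 cells were treated in parallel with the antiviral plates under identical conditions, without virus, and were read by XTT on day 6. IC50 = concentration toxic to 50% of mock-infected cells.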

In series [6] the test system is MT4. Description: Cytotoxicity against human MT4 cells. The series is classed as functional, cell-based. A digest of the protocol: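 Cytotoxicity was measured in MT4 cells and given as IC50, the concentration decreasing viable cell number by 50%.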
The subject of series [7] is MT4. Description: Cytotoxicity against human MT4 cells at 5 uM. The series is classed as functional, cell-based.
For series [8], the system named is MT4. Description: Antiviral activity against HIV1 NL4-3 replication in human MT4 cells. Conditions: NL4-3, MT4. The series is classed as functional, cell-based. A digest of the protocol: as §1
For series [9], the system named is MT4. Description: Antiviral activity against HIV1 FHR2 replication in MT4 cells at 5 uM. The series is classed as functional, cell-based.
Series [10] has as its system MT4. The series is described as follows: Antiviral activity against HIV1 PI-R replication in human MT4 cells. It counts as functional, cell-based. Summed up:
as §1

A short description of series [11]: Inhibition of membrane fusion between HIV1 NL4-3 envelope gene expressing COS cells and TZM cells. It counts as functional, cell-based. A digest of the protocol: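 COS cells were electroporated with pSRHS carrying the HIV-1 NL4-3 envelope genes (2 µg per 10⁶ cells, 950 µF, 150 V) and cultured 1 day. They were then mixed with TZM cells (10⁴ COS : 10 × 10⁴ TZM) with compound at various concentrations, 37 °C, 24 h. Luciferase read-out. EC50 = 50% inhibition of envelope-mediated fusion.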

Series [12] in a line: Cytotoxicity against COS-TZM fused cells. The series is classed as functional, cell-based. A digest of the protocol:
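Cytotoxicity was determined as IC50 in a one-day assay, matching the fusion assay duration. The highest concentration tested was 10 µg/mL.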

Series [13] relates to MT4. The series is described as follows: Antiviral activity against HIV1 FHR2 replication in MT4 cells. It counts as functional, cell-based. As to conditions: Homo sapiens. A digest of the protocol: as §1

Activity calls are given as the source filed them. The rule behind the calls is not given here.

Consider `CC1(C)CC[C@]2(C(=O)O)CC[C@]3(C)C(=CC[C@@H]4[C@@]5(C)CC[C@H](OC(=O)CC(C)(C)C(=O)O)C(C)(C)[C@@H]5CC[C@]43C)[C@@H]2C1`, for which the selectivity ratio in series [1] was 2.4; in series [3] it was above 133. Besides, the EC50 in the series with H9 [2] turned out to be 320 nM; in the series with MT4 [4], 8300 nM. The IC50 in the series with H9 [5] is above 42700 nM; in the series on MT4 [6] it was 20200 nM.
As to `CC1(C)C=C2[C@H]3CC[C@@H]4[C@@]5(C)CC[C@H](OC(=O)C(C)(C)CC(=O)O)C(C)(C)[C@@H]5CC[C@@]4(C)[C@]3(C)CC[C@@]2(C(=O)NCCCCCCCCCCC(=O)O)CC1`, in the series with H9 [2], the EC50 worked out at 9300 nM. For the same compound, the selectivity ratio in series [3] is above 3.5. In the series on MT4 [4], the result was inactive. In the series on H9 [5], this compound had an IC50 above 32600 nM.
As to `CC(C)(CC(=O)O[C@H]1CC[C@]2(C)[C@H]3C(=O)C=C4[C@@H]5C[C@@](C)(C(=O)O)CC[C@]5(C)CC[C@@]4(C)[C@]3(C)CC[C@H]2C1(C)C)C(=O)O`, the outcome in the series with H9 [2] and in the series on MT4 [4] was inactive.
As to `C=C(C)[C@@H]1CC[C@]2(C(=O)O)CC[C@]3(C)[C@H](CC[C@@H]4[C@@]5(C)CC[C@H](OC(=O)CC(C)(C)C(=O)O)C(C)(C)[C@@H]5CC[C@]43C)[C@@H]12` [BEVIRIMAT], the selectivity ratio in [1] is above 52; in [3], above 6250. For the same compound, the EC50 is 7 nM in the series with H9 [2]; 96 nM in the series on MT4 [8]; 96 nM in the series on MT4 [4]; 430 nM in the series on MT4 [10]; above 17100 nM in series [11]. The IC50 in the series on MT4 [7] was above 5000 nM; in the series with H9 [5], above 42800 nM; in [12], above 17100 nM. Further, in the series with MT4 [9], the result was inactive.
Turning to `C=C(C)[C@@H]1CC[C@]2(C(=O)N[C@@H](CC(C)C)C(=O)O)CC[C@]3(C)[C@H](CC[C@@H]4[C@@]5(C)CC[C@H](OC(=O)CC(C)(C)C(=O)O)C(C)(C)[C@@H]5CC[C@]43C)[C@@H]12`, the selectivity ratio in series [1] is above 1220. The EC50 turned out to be 10 nM in the series with MT4 [8], 10 nM in the series with MT4 [4], 6 nM in the series on MT4 [10] and 50 nM in the series with MT4 [13]. In the series on MT4 [6], 12200 nM corresponded to half-maximal inhibition (IC50).
For `CC1(C)C=C2[C@H]3CC[C@@H]4[C@@]5(C)CC[C@H](OC(=O)CC(C)(C)C(=O)O)C(C)(C)[C@@H]5CC[C@@]4(C)[C@]3(C)CC[C@@]2(C(=O)NCCCCCCCCCCC(=O)O)CC1`, the values for the selectivity ratio in series [1] and in series [3] were 177 and 3400, respectively. Moreover, the EC50 in the series on H9 [2] came to 7 nM; in the series with MT4 [4], 110 nM; in [11] it was 5210 nM. For the same compound, the IC50 in the series on H9 [5] was 24000 nM; with MT4 [6] it was 19500 nM; in series [12], above 13000 nM.
Take `Cc1cn([C@H]2C[C@H](N=[N+]=[N-])[C@@H](CO)O2)c(=O)[nH]c1=O` [ZIDOVUDINE]: the EC50 is 13 nM with MT4 [8], 19 nM in the series on MT4 [10] and 19 nM with MT4 [13]. In the series on MT4 [6], this compound yielded a half-maximal inhibitory concentration (IC50) above 37500 nM.
For the compound `C[C@H]1[C@H](C)CC[C@]2(C(=O)O)CC[C@]3(C)C(=CC[C@@H]4[C@@]5(C)CC[C@H](OC(=O)CC(C)(C)C(=O)O)C(C)(C)[C@@H]5CC[C@]43C)[C@H]12`, the selectivity ratio in series [1] was determined as 2.5; in series [3], 360. Besides, the values for the EC50 in the series with H9 [2] and in the series with MT4 [4] were 79 nM and 8300 nM, respectively. The half-maximal inhibitory concentration (IC50) in the series on H9 [5] amounted to 28500 nM; in the series on MT4 [6], 21000 nM.
On to `C[C@H]1[C@H](C)CC[C@]2(C(=O)O)CC[C@]3(C)C(=CC[C@@H]4[C@@]5(C)CC[C@H](OC(=O)CC(C)(C)CC(=O)O)C(C)(C)[C@@H]5CC[C@]43C)[C@H]12`, for which, in the series with H9 [2], the EC50 was determined as 680 nM. The selectivity ratio in series [3] stood at 42. Besides, in the series with MT4 [4], the result was inactive. The IC50 in the series on H9 [5] was found to be 28500 nM.
Regarding `CC(C)C[C@H](NC(=O)[C@@]1(C)CC[C@]2(C)CC[C@]3(C)C(=CC(=O)[C@@H]4[C@@]5(C)CC[C@H](OC(=O)CC(C)(C)C(=O)O)C(C)(C)[C@@H]5CC[C@]43C)[C@@H]2C1)C(=O)O`, the outcome in the series with H9 [2] and with MT4 [4] was inactive.
Regarding `C=C(C)[C@@H]1CC[C@]2(C(=O)NCCCCCCCCCCC(=O)O)CC[C@]3(C)[C@H](CC[C@@H]4[C@@]5(C)CC[C@H](OC(=O)CC(C)(C)C(=O)O)C(C)(C)[C@@H]5CC[C@]43C)[C@@H]12`, the selectivity ratio in [1] was 1570. The EC50 in the series with MT4 [4] is 7 nM. In the series with MT4 [6], this compound registered an IC50 of 11000 nM.
In the case of `CC(C)C[C@@H](CO)NC(=O)[C@]12CCC(C)(C)C=C1[C@H]1CC[C@@H]3[C@@]4(C)CC[C@H](OC(=O)CC(C)(C)C(=O)O)C(C)(C)[C@@H]4CC[C@@]3(C)[C@]1(C)CC2`, the selectivity ratio is 522 in series [1] and above 2500 in [3]. The EC50 in the series with H9 [2] came to 17 nM; with MT4 [8], 45 nM; with MT4 [4], 45 nM; in the series with MT4 [10] it was 88 nM; in the series with MT4 [13], 2780 nM; in series [11] it was 5850 nM. For the same compound, the IC50 in the series with H9 [5] is above 42700 nM; in the series with MT4 [6] it was 23500 nM; in [12], above 14600 nM.
For the compound `C=C(C)[C@@H]1CC[C@]2(C)CC[C@]3(C)[C@H](CC[C@@H]4[C@@]5(C)CC[C@H](OC(=O)CC(C)(C)C(=O)O)C(C)(C)[C@@H]5CC[C@]43C)[C@@H]12`, the results for the selectivity ratio in series [1] and in [3] were above 1.7 and above 17.2, respectively. The EC50 with H9 [2] was 2600 nM; in the series with MT4 [4], 21600 nM. Further, the values for the IC50 in the series with H9 [5] and in the series with MT4 [6] were above 45100 nM and above 36100 nM, respectively.
Turning to `CC(C)C[C@H](NC(=O)[C@]12CCC(C)(C)C=C1[C@H]1CC[C@@H]3[C@@]4(C)CC[C@H](OC(=O)CC(C)(C)C(=O)O)C(C)(C)[C@@H]4CC[C@@]3(C)[C@]1(C)CC2)C(=O)O`, the selectivity ratio in series [1] is 2650; in series [3] it was above 2740. Besides, the EC50 amounted to 15.6 nM in the series with H9 [2]; 8.5 nM in the series with MT4 [8]; 8.5 nM in the series on MT4 [4]; 21 nM with MT4 [10]; 130 nM with MT4 [13]; 3580 nM in series [11]. In addition, the IC50 was above 42700 nM with H9 [5], 22500 nM in the series with MT4 [6] and above 14300 nM in series [12].
Regarding `CC(C)(CC(=O)O)CC(=O)O[C@H]1CC[C@]2(C)[C@H]3CC=C4[C@@H]5CC(C)(C)CC[C@]5(C(=O)O)CC[C@@]4(C)[C@]3(C)CC[C@H]2C1(C)C`, the result in the series with H9 [2] and in the series on MT4 [4] was inactive.
In series [11], `C=C(C)[C@@H]1CC[C@]2(C(=O)NCCCCCCCC(=O)N[C@@H](CC(C)C)[C@H](O)CC(=O)O)CC[C@]3(C)[C@H](CC[C@@H]4[C@@]5(C)CC[C@H](O)C(C)(C)[C@@H]5CC[C@]43C)[C@@H]12` registered an EC50 of 8.6 nM. Besides, the IC50 in series [12] is above 13200 nM.

What is called EC50 is the concentration giving half of the maximal effect. The IC50 is the concentration at which inhibition is half-maximal. Low readings indicate higher potency, high ones lower potency.
